# Assays:
# [1] = AUC infinity in Sprague-Dawley rat at 1 mg/kg, iv; assay type: ADME, organism-based; parameters: time infinity, route intravenous, dose 1 mg/kg; conditions: in vivo
# Outline: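 Single intravenous dose of 1 mg/kg given to fed Sprague–Dawley rats (n = 3); plasma and brain samples collected for pharmacokinetic parameters, with total brain:plasma ratio computed.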
# [2] = molecular target: T1, Dual specificity tyrosine-phosphorylation-regulated kinase 2 (Homo sapiens) (UniProt Q92630); assay: Inhibition of wild-type human full length DYRK2 (M1 to S528 residues) expressed in mammalian expression system assessed as remaining activity at 1 uM by Kinomescan method relative to control
# T1 sequence (whole entry): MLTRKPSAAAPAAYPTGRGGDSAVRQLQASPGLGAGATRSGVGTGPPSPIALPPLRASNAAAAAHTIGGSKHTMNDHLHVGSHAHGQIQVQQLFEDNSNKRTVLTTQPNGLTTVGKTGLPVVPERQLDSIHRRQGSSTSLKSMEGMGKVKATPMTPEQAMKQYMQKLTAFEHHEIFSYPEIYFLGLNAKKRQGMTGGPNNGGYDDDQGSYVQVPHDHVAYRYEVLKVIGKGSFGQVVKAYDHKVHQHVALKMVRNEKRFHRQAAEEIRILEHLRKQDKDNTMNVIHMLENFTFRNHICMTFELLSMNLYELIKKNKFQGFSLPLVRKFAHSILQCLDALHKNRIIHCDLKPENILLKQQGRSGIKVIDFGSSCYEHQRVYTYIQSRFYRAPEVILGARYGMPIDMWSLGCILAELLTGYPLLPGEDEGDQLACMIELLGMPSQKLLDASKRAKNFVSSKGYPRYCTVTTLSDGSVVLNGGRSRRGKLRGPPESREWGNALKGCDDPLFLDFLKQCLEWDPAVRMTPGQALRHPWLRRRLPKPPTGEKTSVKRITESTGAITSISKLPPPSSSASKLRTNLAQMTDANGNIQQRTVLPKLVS
# Outline: (§1)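 KINOMEscan competition binding panel run with inhibitor at 1 μM; read-out is remaining kinase activity (percent of control).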
# [3] = molecular target: Calcium/calmodulin-dependent protein kinase type 1B (Homo sapiens, UniProt Q6P2M8); assay: Binding affinity to wild-type human partial length CAMK1B (W9 to A311 residues) expressed in mammalian expression system measured after 1 hr by competitive binding assay
# [4] = Toxicity in Sprague-Dawley rat assessed as adverse effect at 1 mg/kg, iv; assay type: organism-based; conditions: in vivo
# Outline: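 Fed Sprague–Dawley rats (n = 3) received one 1 mg/kg iv dose; adverse effects were recorded during the pharmacokinetic study.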
# [5] = molecular target: Homeodomain-interacting protein kinase 2 (Homo sapiens, UniProt Q9H2X6); assay: Binding affinity to wild-type human partial length HIPK2 (M153 to S564 residues) expressed in mammalian expression system measured after 1 hr by competitive binding assay
# [6] = molecular target: STE20/SPS1-related proline-alanine-rich protein kinase (Homo sapiens, UniProt Q9UEW8); assay: Binding affinity to wild-type human partial length STK39 (P43 to I357 residues) expressed in mammalian expression system measured after 1 hr by competitive binding assay
# [7] = molecular target: Serine/threonine-protein kinase WNK2 (Homo sapiens, UniProt Q9Y3S1); assay: Binding affinity to wild-type human partial length WNK2 (V47 to D482 residues) expressed in mammalian expression system measured after 1 hr by competitive binding assay
# [8] = molecular target: Dual specificity protein kinase CLK3 (Homo sapiens) (UniProt P49761); assay: Inhibition of wild-type human full length CLK3 (M1 to R490 residues) expressed in bacterial expression system assessed as remaining activity at 1 uM by Kinomescan method relative to control; outline: as §1
# [9] = Thermodynamic solubility of the compound at pH 6.8; assay type: physicochemical; conditions: buffer, read-out: Therm_solubility
# Outline: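 Thermodynamic solubility measured at pH 6.8 in a single experiment, reported in […].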
# [10] = molecular target: T2, Tyrosine-protein kinase JAK3 (Homo sapiens, UniProt P52333); assay: Binding affinity to wild-type human partial length JAK3 JH1 catalytic domain (I781 to S1124 residues) expressed in mammalian expression system measured after 1 hr by competitive binding assay
# T2 sequence (P52333 whole entry): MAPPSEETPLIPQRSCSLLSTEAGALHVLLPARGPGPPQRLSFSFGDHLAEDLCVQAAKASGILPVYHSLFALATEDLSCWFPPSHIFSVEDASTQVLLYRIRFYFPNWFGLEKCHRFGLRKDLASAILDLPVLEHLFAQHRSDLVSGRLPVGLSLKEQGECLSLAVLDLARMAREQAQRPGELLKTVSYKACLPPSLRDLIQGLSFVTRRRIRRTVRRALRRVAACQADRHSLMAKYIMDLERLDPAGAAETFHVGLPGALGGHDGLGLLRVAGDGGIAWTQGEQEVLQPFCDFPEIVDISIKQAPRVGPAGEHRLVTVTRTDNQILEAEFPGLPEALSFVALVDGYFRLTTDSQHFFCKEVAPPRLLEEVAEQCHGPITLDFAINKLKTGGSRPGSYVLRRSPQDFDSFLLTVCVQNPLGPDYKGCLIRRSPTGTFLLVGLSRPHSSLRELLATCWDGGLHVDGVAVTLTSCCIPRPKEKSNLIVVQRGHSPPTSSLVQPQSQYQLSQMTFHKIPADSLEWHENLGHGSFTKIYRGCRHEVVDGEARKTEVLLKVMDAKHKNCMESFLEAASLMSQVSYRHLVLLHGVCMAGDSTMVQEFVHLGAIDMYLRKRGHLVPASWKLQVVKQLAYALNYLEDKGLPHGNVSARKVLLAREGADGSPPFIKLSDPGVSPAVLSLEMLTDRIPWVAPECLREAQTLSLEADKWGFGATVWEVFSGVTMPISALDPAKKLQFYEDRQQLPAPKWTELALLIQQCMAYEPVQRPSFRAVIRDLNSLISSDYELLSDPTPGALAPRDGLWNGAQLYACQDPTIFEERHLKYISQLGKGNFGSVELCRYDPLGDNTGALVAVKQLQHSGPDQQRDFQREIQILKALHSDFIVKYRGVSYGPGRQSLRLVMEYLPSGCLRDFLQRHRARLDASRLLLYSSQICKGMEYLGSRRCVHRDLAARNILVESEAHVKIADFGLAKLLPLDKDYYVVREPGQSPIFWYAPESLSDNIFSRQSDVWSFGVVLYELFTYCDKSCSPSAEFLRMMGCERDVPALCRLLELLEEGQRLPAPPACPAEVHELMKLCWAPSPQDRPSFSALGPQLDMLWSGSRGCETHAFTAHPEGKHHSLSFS
# [11] = Metabolic stability in human liver microsomes; assay type: ADME, Microsome; conditions: read-out: Stabilty
# [12] = molecular target: Cyclin-dependent kinase 2 (Homo sapiens) (UniProt P24941); assay: Inhibition of wild-type human full length CDK2 (M1 to L298 residues) expressed in bacterial expression system assessed as remaining activity at 1 uM by Kinomescan method relative to control; outline: as §1
# [13] = molecular target: MAP kinase-interacting serine/threonine-protein kinase 2 (Homo sapiens, UniProt Q9HBH9); assay: Binding affinity to wild-type human partial length MKNK2 (G63 to S388 residues) expressed in mammalian expression system measured after 1 hr by competitive binding assay
# MAP kinase-interacting serine/threonine-protein kinase 2, sequence (Q9HBH9 whole entry, the tested form may be a part): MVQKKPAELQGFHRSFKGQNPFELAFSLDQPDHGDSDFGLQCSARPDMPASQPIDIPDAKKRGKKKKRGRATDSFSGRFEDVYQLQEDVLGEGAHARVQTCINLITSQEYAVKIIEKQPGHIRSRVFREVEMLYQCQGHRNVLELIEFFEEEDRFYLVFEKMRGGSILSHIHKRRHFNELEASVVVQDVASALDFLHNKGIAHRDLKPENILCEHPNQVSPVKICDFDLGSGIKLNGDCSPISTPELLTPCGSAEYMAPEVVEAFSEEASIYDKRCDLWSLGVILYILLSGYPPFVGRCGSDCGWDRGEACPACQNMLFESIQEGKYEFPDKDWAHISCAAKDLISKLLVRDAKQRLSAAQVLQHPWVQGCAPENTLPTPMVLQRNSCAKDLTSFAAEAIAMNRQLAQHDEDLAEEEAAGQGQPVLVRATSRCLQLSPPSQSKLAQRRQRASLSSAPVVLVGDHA
# Dual specificity protein kinase CLK3 (Homo sapiens), sequence (P49761 whole entry, looked up, the tested form may be a part): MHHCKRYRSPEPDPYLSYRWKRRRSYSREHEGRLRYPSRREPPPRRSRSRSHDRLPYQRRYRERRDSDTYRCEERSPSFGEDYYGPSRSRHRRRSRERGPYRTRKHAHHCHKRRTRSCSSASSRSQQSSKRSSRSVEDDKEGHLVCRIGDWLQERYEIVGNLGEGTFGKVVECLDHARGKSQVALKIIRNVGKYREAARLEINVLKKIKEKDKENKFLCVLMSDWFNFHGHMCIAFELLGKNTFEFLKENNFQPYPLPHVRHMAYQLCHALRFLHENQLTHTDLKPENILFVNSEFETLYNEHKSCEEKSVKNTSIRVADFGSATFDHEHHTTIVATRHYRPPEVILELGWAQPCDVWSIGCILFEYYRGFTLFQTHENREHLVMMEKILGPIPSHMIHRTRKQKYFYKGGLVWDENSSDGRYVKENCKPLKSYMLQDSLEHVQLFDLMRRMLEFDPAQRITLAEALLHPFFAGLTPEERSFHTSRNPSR
# Homeodomain-interacting protein kinase 2, sequence (Q9H2X6 whole entry, the tested form may be a part): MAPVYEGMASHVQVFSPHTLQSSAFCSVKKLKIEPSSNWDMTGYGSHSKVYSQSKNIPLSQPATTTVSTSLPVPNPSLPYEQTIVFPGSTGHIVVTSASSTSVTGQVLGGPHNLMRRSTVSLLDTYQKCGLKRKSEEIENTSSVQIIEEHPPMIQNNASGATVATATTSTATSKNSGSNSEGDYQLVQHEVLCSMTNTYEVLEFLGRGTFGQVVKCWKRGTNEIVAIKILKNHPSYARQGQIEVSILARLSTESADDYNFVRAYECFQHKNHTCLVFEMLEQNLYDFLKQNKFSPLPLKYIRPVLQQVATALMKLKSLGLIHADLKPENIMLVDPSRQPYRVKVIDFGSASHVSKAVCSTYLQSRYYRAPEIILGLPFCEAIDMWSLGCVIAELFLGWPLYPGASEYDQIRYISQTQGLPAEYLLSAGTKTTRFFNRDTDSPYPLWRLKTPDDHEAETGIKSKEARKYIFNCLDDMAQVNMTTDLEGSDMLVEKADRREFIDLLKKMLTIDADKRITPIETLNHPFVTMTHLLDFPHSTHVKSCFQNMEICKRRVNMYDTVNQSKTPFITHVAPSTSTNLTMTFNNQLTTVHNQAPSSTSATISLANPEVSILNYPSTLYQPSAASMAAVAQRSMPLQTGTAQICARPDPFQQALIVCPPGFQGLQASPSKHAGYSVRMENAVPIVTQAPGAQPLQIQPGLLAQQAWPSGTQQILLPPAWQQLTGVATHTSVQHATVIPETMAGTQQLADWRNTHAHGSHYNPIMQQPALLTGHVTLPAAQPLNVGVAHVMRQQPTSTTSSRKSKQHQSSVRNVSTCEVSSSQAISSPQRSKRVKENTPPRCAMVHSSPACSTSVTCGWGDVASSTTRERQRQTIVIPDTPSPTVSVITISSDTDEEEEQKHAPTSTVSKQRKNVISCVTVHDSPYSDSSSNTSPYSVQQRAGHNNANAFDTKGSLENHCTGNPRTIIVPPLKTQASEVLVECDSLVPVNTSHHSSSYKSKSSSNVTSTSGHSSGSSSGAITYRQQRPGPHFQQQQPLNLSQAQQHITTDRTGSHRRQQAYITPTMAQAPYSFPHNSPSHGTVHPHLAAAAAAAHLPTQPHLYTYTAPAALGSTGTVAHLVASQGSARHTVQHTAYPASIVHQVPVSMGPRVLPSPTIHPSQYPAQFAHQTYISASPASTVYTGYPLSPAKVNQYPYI
# Calcium/calmodulin-dependent protein kinase type 1B, sequence (Q6P2M8 whole entry, the tested form may be a part): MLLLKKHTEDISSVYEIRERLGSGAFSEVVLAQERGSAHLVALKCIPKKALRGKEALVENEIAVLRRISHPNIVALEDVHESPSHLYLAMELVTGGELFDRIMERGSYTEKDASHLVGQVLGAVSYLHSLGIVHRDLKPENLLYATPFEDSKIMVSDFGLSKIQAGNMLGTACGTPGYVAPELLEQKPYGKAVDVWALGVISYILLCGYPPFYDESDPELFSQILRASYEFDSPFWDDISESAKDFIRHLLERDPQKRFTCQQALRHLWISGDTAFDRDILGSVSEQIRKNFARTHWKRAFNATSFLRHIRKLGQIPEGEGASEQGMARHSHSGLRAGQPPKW
# Serine/threonine-protein kinase WNK2, sequence (Q9Y3S1 whole entry, the tested form may be a part): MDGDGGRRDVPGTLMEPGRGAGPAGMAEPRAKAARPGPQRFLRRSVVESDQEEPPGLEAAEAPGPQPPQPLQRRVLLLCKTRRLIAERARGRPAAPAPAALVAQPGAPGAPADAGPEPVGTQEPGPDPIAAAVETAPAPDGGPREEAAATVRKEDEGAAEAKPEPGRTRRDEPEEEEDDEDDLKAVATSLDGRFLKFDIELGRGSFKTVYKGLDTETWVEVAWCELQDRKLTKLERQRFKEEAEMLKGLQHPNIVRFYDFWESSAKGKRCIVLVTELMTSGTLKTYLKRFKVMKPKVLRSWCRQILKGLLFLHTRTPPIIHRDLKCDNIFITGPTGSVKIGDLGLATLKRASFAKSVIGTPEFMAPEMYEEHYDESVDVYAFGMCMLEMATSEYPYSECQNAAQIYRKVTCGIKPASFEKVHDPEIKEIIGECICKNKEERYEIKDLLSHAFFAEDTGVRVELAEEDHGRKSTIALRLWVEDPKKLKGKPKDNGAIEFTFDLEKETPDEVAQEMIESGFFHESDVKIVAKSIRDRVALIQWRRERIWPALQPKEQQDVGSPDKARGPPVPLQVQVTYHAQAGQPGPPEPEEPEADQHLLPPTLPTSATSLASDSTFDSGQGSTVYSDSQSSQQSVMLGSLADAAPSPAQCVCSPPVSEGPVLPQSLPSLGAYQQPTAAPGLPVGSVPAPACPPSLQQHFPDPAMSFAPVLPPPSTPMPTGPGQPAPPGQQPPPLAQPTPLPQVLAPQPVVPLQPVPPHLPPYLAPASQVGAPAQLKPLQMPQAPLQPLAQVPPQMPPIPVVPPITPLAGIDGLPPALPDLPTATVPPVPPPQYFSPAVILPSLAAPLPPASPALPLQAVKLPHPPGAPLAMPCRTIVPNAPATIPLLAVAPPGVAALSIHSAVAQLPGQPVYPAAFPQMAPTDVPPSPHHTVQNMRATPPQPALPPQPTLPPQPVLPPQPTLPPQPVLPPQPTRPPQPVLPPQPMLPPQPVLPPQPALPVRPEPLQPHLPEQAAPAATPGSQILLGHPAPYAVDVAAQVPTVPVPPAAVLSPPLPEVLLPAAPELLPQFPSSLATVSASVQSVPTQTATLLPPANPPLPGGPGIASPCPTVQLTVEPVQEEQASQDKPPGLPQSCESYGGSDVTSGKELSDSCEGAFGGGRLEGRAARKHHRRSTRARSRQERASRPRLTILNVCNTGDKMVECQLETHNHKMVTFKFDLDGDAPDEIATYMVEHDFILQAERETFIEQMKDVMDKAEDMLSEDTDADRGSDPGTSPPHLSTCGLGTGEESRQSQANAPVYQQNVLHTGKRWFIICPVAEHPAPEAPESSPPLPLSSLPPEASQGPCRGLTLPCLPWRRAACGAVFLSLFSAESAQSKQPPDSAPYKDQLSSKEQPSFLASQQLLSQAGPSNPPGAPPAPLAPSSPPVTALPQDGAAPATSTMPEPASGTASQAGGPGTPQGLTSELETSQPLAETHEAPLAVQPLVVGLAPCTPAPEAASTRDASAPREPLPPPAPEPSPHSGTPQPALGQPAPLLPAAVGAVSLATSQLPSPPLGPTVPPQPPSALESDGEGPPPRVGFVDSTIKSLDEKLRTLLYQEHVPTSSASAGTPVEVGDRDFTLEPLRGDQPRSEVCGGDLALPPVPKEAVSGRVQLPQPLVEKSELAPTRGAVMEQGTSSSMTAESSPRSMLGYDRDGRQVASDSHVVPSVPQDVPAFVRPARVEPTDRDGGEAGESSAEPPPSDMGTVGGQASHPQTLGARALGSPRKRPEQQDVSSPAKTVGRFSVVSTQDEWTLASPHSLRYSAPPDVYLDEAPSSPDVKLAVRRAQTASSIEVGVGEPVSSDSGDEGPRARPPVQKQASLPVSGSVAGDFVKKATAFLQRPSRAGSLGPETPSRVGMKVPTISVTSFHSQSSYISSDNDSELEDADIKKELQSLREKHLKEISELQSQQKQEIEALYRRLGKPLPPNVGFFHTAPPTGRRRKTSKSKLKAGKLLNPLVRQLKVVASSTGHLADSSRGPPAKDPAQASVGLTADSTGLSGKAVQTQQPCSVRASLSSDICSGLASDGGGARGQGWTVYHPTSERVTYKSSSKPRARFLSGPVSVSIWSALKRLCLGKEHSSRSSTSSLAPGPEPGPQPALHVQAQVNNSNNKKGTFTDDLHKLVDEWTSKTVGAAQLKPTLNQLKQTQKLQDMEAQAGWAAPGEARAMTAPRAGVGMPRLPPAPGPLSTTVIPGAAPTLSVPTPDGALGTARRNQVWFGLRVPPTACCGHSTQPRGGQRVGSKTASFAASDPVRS
smiles,measurement,setting,value
CN(C)c1nccc(-c2cnn3ncccc23)n1,AUC,[1],276.4 ng·h/mL
same,Activity,[2],19%
same,Kd,[3],10 µM
same,Activity,[4],Non-Toxic
same,Kd,[5],1.2 µM
same,Kd,[6],10 µM
same,Kd,[7],10 µM
same,Activity,[8],54%
same,solubility thermodynamic,[9],100 µg/mL
same,Kd,[10],1.8 µM
same,microsomal CLint,[11],242 µL/min/mg
same,Activity,[12],100%
same,Kd,[13],1.8 µM

# — ChEMBL document CHEMBL4808225, “Discovery and Characterization of Selective and Ligand-Efficient DYRK Inhibitors” (J Med Chem, 2021)
